Assay results collected from several papers.
Target: SRSF protein kinase 2 (SRPK2, Homo sapiens, UniProt P78362)

Structure (SMILES)	effect on	mode	method	tested at	endpoint	result
Cc1cc(-n2nc(Cc3cc(F)cc(C(F)(F)F)c3)nc2C)ccc1C(N)=O	cell-free assay		competition with immobilised ligand	1 µM	remaining binding	100%
Cc1ccc(NC(=O)c2ccc(C)c(C(F)(F)F)c2)cc1C#Cc1nn(C2CCC(O)CC2)c2ncnc(N)c12 (stereo not shown)	cell-free assay			10 µM	remaining signal	107%
Cn1c2c(c3ccc(Cl)c(Cl)c31)C(C#N)C1(CCNCC1)NC2=O (racemic)	thermal stability		DSF	10 µM	ΔTm	2.4 °C
CNC(=O)c1cc(Oc2ccc(NC(=O)Nc3ccc(Cl)c(C(F)(F)F)c3)cc2)ccn1	enzyme activity	inhibitor		0.3 µM	inhibition	2%
COc1cc(-c2cc(-c3ccc(N4CCNCC4)cc3)cnc2C)cc(OC)c1OC	enzyme activity	inhibitor		0.1 µM	inhibition	2%
CCN1CCC2(CC1)NC(=O)c1c(c3ccc(Cl)c(Cl)c3n1C)C2C#N (racemic)	thermal stability		DSF	10 µM	ΔTm	0.5 °C
O=C(O)c1cc(-c2ccc(C3CCNCC3)cc2)c2ccc(-c3ccc(C(F)(F)F)cc3)cc2c1	cell-free assay		competition with immobilised ligand	1 µM	remaining binding	100%
COc1cc2ncnc(Nc3ccc(Oc4ccccc4)cc3C)c2cc1OC	enzyme activity	inhibitor		1 µM	inhibition	0%
Cc1ccc(Nc2nccc(N(C)c3ccc4c(C)n(C)nc4c3)n2)cc1S(N)(=O)=O	enzyme activity	inhibitor		0.3 µM	inhibition	-9%
Cc1cc(NC(=O)c2cccc3cc(-c4cccc5[nH]nc(N)c45)ccc23)ccc1F	enzyme activity	inhibitor		0.1 µM	activity vs control	103%
CCCOc1ccc(OC)c(F)c1C(=O)c1ccc(C(=O)N[C@@H]2CNC[C@H]2NC(=O)c2ccc3[nH]ncc3c2)cc1	enzyme activity	inhibitor		10 µM	remaining activity	93%
N#CC1(c2ccccn2)CCN(Cc2cc(C(=O)N3CCCC3)c(=O)n3ccccc23)CC1	cell-free assay		competition with immobilised ligand	1 µM	remaining binding	84%
Cc1cnc(NC2CCOCC2)nc1-n1cnc(C(=O)NC(CN)c2cc(F)cc(Cl)c2)c1 (stereo not shown)	enzyme activity	inhibitor	radiometric	1 µM	remaining activity	101%
CCOCCn1cc(C(=O)Nc2ccc(-n3nc(-c4cccnc4)cc3C(F)(F)F)cn2)ccc1=O	cell-free assay		competition with immobilised ligand	1 µM	remaining binding	100%
Cn1c2c(c3ccc(Cl)c(Cl)c31)C(C#N)C1(CCCC1)NC2=O (stereo not shown)	thermal stability		DSF	10 µM	ΔTm	0 °C
N#CCCc1ccc2c(c1)-c1[nH]c3ccc([N+](=O)[O-])cc3c1CC(=O)N2	cell-free assay			0.5 µM	remaining signal	109%

Structure (SMILES)	effect on	mode	method	tested at	endpoint	result
CN1CCN(c2cnc3c(C4CCN(C(=O)c5ccc(OC(F)(F)F)cc5N)CC4)ncnc3c2)CC1	cell-free assay		competition with immobilised ligand	1 µM	remaining binding	78%
CN1CCC2(CC1)NC(=O)c1c(c3ccc(Cl)c(Cl)c3n1C)C2C#N (racemic)	thermal stability		DSF	10 µM	ΔTm	0.7 °C
CCN(CC)CCNC(=O)c1c(C)[nH]c(/C=C2\C(=O)Nc3ccc(F)cc32)c1C	enzyme activity	inhibitor		0.3 µM	inhibition	6%
CC(C)(C)c1nc(-c2cccc(NS(=O)(=O)c3c(F)cccc3F)c2F)c(-c2ccnc(N)n2)s1	enzyme activity	inhibitor	radiometric	1 µM	remaining activity	111%
CCOc1cc(-c2nncn2C)ccc1Nc1ncc2cc(C)nc(NCC(C)(C)C)c2n1	enzyme activity	inhibitor	FRET	1 µM	inhibition	< 15%
Nc1ncnc2occ(-c3ccc(NC(=O)Nc4cc(C(F)(F)F)ccc4F)cc3)c12	cell-free assay	inhibitor		20 µM	remaining signal	100%
CC(C)(O)[C@H]1CC[C@H](Nc2ccc3ncc(-c4cccc(C(F)(F)F)c4)n3n2)CC1	enzyme activity	inhibitor		1 µM	remaining activity	94.5%
Cn1c2c(c3ccc(Cl)c(Cl)c31)C(C#N)C1(CCOCC1)NC2=O (stereo not shown)	thermal stability		DSF	10 µM	ΔTm	0.2 °C
CN(C)CC#Cc1ccc(OCCCc2sc(N3CCc4cccc(C(=O)Nc5nc6ccccc6s5)c4C3)nc2C(=O)O)c(F)c1	cell-free assay		competition with immobilised ligand	1 µM	remaining binding	100%
O=C(Nc1cnn(-c2csc(C(=O)NC3COC3)c2)c1)Nc1c(F)cccc1Cl	enzyme activity	inhibitor		5 µM	remaining activity	94%
C[C@@H]1CCN(C(=O)CC#N)C[C@@H]1N(C)c1ncnc2[nH]ccc12	cell-free assay	inhibitor		0.5 µM	remaining signal	90.7%
CNC(=O)c1ccc(Nc2ncc(C(F)(F)F)c(NCc3nccnc3N(C)S(C)(=O)=O)n2)cc1	cell-free assay		competition with immobilised ligand	0.1 µM	remaining binding	100%
Cn1c2c(c3ccc(Cl)c(Cl)c31)C(C#N)C1(CCCCC1)NC2=O (racemic)	thermal stability		DSF	10 µM	ΔTm	0.2 °C
CN([C@@H]1CCc2c(CC(=O)O)c3ccccc3n2C1)S(=O)(=O)c1ccc(F)cc1	cell-free assay		competition with immobilised ligand	1 µM	remaining binding	100%
O=C1NC(=O)c2cc(Nc3ccc(F)cc3)c(Nc3ccc(F)cc3)cc21	cell-free assay			0.5 µM	remaining signal	92.3%
